Source: ChEMBL document CHEMBL1138351, “Small, potent, and selective diaryl phosphonate inhibitors for urokinase-type plasminogen activator with in vivo antimetastatic properties” (J Med Chem, 2007)
Activity calls are given as the source filed them. No cut-off for these calls is given here.

Legend:
Prothrombin [1] = biological target: T1, Prothrombin (Homo sapiens, UniProt P00734); experiment: Inhibition of thrombin at 100 uM
Plasminogen = Plasminogen (Homo sapiens, UniProt P00747); experiment: Inhibition of human plasmin
Summary of the method: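 Plasmin from human plasma at about 5 mU was preincubated with inhibitor (0–250 µM final) for 15 min at 37 °C. Substrate was S-2366 at 580 µM in Tris pH 7.4. Initial rate was read at 405 nm, in duplicate. IC50 came from a four-parameter logistic fit.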

[2] = biological target: T2, Urokinase-type plasminogen activator (Homo sapiens, UniProt P00749)
[3] = biological target: Tissue-type plasminogen activator (Homo sapiens, UniProt P00750); experiment: Inhibition of human recombinant tPA
Homo sapiens [4] = organism: Homo sapiens; experiment: Selectivity index, ratio of IC50 for human plasmin to IC50 for human uPA
Summary of the method: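 Selectivity index is IC50(plasmin)/IC50(uPA). Plasmin: human plasma-derived, about 5 mU, 580 µM S-2366, Tris pH 7.4. uPA: human, about 1 mU, 250 µM S-2444, 50 mM Tris pH 8.8. Both had 15 min preincubation at 37 °C, 405 nm initial rates in duplicate, and a four-parameter logistic fit.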

Homo sapiens [5] = organism: Homo sapiens; experiment: Selectivity index, ratio of IC50 for human recombinant tPA to IC50 for human uPA
Coagulation factor X [6] = biological target: T3, Coagulation factor X (Homo sapiens, UniProt P00742); experiment: Inhibition of factor 10a at 250 uM
Homo sapiens [7] = organism: Homo sapiens; experiment: Selectivity index, ratio of IC50 for human thrombin to IC50 for human uPA
Summary of the method: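 Selectivity index is IC50(thrombin)/IC50(uPA). Thrombin: human plasma-derived, about 5 mU, 580 µM S-2366, Tris pH 8.3. uPA: human, about 1 mU, 250 µM S-2444, 50 mM Tris pH 8.8. Both had 15 min preincubation at 37 °C, 405 nm initial rates in duplicate, and a four-parameter logistic fit.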

[8] = biological target: T2, Urokinase-type plasminogen activator; remark: listed apart in the source
Prothrombin [9] = biological target: T1, Prothrombin; experiment: Inhibition of human thrombin
Summary of the method: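 Human plasma thrombin was assayed at 37 °C in Tris pH 8.3. […] Initial rate was read at 405 nm, in duplicate. IC50 was obtained from a four-parameter logistic fit.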

Coagulation factor X [10] = biological target: T3, Coagulation factor X; experiment: Inhibition of factor 10a
Summary of the method: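 Human factor Xa (FX activated with Russell's viper venom) at about 5 mU was preincubated with inhibitor (0–250 µM final) for 15 min at 37 °C. […] IC50 came from a four-parameter logistic fit.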

Homo sapiens [11] = organism: Homo sapiens; experiment: Selectivity index, ratio of IC50 for human factor 10a to IC50 for human uPA
Prothrombin [12] = biological target: T1, Prothrombin; experiment: Inhibition of human thrombin at 250 uM
Summary of the method: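 Human plasma thrombin was assayed at 37 °C in Tris pH 8.3. IC50 was obtained from a four-parameter logistic fit.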

Coagulation factor X [13] = biological target: T3, Coagulation factor X; experiment: Inhibition of factor 10a at 62 uM

T3 sequence (P00742 41-179 limits assumed): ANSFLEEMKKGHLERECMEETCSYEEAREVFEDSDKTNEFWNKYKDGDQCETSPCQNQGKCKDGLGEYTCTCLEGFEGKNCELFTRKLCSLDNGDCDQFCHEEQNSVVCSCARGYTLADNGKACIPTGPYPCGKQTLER
T3 sequence (P00742 235-488 limits assumed): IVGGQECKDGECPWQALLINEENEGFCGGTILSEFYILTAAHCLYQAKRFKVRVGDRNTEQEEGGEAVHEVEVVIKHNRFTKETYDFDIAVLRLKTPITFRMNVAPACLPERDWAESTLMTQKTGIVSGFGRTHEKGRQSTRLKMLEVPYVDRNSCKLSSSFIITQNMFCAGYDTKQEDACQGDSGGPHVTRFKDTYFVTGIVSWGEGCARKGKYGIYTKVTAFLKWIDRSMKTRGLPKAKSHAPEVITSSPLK
Chain of Tissue-type plasminogen activator (P00750 whole entry): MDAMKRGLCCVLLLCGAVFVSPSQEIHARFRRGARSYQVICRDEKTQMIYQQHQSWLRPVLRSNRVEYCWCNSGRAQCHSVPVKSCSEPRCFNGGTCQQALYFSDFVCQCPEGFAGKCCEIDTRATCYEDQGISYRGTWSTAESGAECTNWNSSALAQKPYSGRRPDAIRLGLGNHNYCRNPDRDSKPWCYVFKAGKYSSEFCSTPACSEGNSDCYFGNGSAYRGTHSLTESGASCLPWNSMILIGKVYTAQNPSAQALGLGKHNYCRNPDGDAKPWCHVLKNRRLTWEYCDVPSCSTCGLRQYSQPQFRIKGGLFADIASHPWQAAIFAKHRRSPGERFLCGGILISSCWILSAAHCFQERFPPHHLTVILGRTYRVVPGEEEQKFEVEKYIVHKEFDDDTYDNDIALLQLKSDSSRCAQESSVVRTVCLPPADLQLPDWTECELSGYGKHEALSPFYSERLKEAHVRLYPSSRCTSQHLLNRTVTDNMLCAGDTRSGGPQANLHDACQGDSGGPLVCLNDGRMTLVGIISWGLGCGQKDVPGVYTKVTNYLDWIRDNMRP
Chain of Plasminogen (P00747 97-580 limits assumed): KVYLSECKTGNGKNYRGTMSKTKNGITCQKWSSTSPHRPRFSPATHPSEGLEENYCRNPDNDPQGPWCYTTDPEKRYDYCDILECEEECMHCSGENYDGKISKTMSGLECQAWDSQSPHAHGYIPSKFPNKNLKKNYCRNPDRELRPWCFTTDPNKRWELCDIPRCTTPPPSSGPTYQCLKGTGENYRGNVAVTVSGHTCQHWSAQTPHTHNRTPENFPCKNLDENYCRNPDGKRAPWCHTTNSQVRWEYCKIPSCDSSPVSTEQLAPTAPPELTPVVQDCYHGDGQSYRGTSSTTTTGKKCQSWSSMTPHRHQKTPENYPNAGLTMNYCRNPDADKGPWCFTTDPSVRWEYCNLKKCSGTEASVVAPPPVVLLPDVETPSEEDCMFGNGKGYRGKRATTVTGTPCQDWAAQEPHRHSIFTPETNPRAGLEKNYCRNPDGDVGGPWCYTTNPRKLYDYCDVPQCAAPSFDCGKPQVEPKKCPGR
Chain of Plasminogen (P00747 581-810 limits assumed): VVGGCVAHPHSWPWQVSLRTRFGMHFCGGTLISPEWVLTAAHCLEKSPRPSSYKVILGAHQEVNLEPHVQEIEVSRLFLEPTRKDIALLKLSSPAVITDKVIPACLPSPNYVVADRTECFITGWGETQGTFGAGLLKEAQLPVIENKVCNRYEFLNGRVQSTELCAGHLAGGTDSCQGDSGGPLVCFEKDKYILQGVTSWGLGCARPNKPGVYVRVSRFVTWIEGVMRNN

With `C[C@H](NC(=O)[C@@H](CO)NS(=O)(=O)Cc1ccccc1)C(=O)NCc1ccc(NC(=N)N)cc1` the Activity (Prothrombin [1]) was “inactive”, the Ki (Plasminogen) was 40 µM and the Ki [2] was 0.016 µM. For the same compound, the Ki [3] was greater than 2.5 µM.

Work on `CC(=O)Nc1ccc(OP(=O)(Oc2ccc(NC(C)=O)cc2)C(Cc2ccc(NC(=N)N)cc2)NS(C)(=O)=O)cc1` (stereo not drawn) yielded a Ratio IC50 (Homo sapiens [4]) of 550, a Ratio IC50 (Homo sapiens [5]) of 1000 and an inhibition (Coagulation factor X [6]) of 55%. The Ratio IC50 (Homo sapiens [7]) was 700 and the Kapp [8] was 210000 M⁻¹ s⁻¹.

`N=C(N)NCCCC(NC(=O)OCc1ccccc1)P(=O)(Oc1ccccc1)Oc1ccccc1` (stereo not drawn) was tested, and the Ratio IC50 (Homo sapiens [4]) was 35, the Ratio IC50 (Homo sapiens [5]) was 50 and the inhibition (Coagulation factor X [6]) was 70%. The Ratio IC50 (Homo sapiens [7]) was 0.9, the IC50 (Plasminogen) was 30 µM and the IC50 [2] was 0.84 µM. It also gave an IC50 (Prothrombin [9]) of 0.78 µM, a Kapp [8] of 100 M⁻¹ s⁻¹ and an IC50 [3] of 44 µM.

`N=C(N)c1ccc(CC(NC(=O)OCc2ccccc2)P(=O)(Oc2ccccc2)Oc2ccccc2)cc1` (stereo not drawn) was tested, and the inhibition (Coagulation factor X [6]) was 65% and the Kapp [8] was 2000 M⁻¹ s⁻¹.

Work on `CC(=O)NC(Cc1ccc(NC(=N)N)cc1)P(=O)(Oc1ccccc1)Oc1ccccc1` (stereo not drawn) yielded an IC50 [2] of 0.0072 µM and a Kapp [8] of 1.4e+06 M⁻¹ s⁻¹.

`N=C(N)Nc1ccc(CNC(=O)OCc2ccccc2)cc1` gave a Ki (Coagulation factor X [10]) greater than 1000 µM, a Ki (Plasminogen) greater than 1000 µM and a Ki (Prothrombin [9]) greater than 1000 µM. It also gave a Ki [3] greater than 1000 µM.

`CS(=O)(=O)NC(Cc1ccc(NC(=N)N)cc1)P(=O)(Oc1ccccc1)Oc1ccccc1` (stereo not drawn) showed an IC50 (Coagulation factor X [10]) of 250 µM, an IC50 (Prothrombin [9]) of 125 µM and a Kapp [8] of 140000 M⁻¹ s⁻¹.

Compound `CC(C)c1cc(C(C)C)c(S(=O)(=O)NC(Cc2ccc(NC(=N)N)cc2)P(=O)(Oc2ccccc2)Oc2ccccc2)c(C(C)C)c1` (stereo not drawn) has a Ratio IC50 (Homo sapiens [4]) of 500, a Ratio IC50 (Homo sapiens [5]) of 60 and a Ratio IC50 (Homo sapiens [11]) of 80. For the same compound, the Kapp [8] was 1600 M⁻¹ s⁻¹ and the inhibition (Prothrombin [12]) was 60%.

`N=C(N)Nc1ccc(CC(NC(=O)OCc2ccccc2)P(=O)(Oc2ccccc2)Oc2ccccc2)cc1` (stereo not drawn) was tested, and the Kapp [8] was 42000 M⁻¹ s⁻¹.

`CCOC(=O)NC(Cc1ccc(NC(=N)N)cc1)P(=O)(Oc1ccccc1)Oc1ccccc1` (stereo not drawn) gave a Kapp [8] of 40000 M⁻¹ s⁻¹.

In the case of `N=C(N)c1ccc(C(NC(=O)OCc2ccccc2)P(=O)(Oc2ccccc2)Oc2ccccc2)cc1` (stereo not drawn), the Kapp [8] is reported as 43 M⁻¹ s⁻¹.

Work on `N=C(N)Nc1ccc(CC(NS(=O)(=O)c2cccc3ccccc23)P(=O)(Oc2ccccc2)Oc2ccccc2)cc1` (stereo not drawn) yielded a Kapp [8] of 7300 M⁻¹ s⁻¹.

`N=C(N)Nc1ccc(CC(NS(=O)(=O)Cc2ccccc2)P(=O)(Oc2ccccc2)Oc2ccccc2)cc1` (stereo not drawn) gave an inhibition (Coagulation factor X [13]) of 59% and a Kapp [8] of 19000 M⁻¹ s⁻¹.

In the case of `N=C(N)c1ccc(CCC(NC(=O)OCc2ccccc2)P(=O)(Oc2ccccc2)Oc2ccccc2)cc1` (stereo not drawn), the Ratio IC50 (Homo sapiens [4]) is reported as 7, the Ratio IC50 (Homo sapiens [5]) is reported as 70 and the Ratio IC50 (Homo sapiens [7]) is reported as 20. The Ratio IC50 (Homo sapiens [11]) was 15 and the Kapp [8] was 140 M⁻¹ s⁻¹.

`CC(=O)Nc1ccc(OP(=O)(Oc2ccc(NC(C)=O)cc2)C(Cc2ccc(NC(=N)N)cc2)NC(=O)OCc2ccccc2)cc1` (stereo not drawn) was tested, and the Ratio IC50 (Homo sapiens [4]) was 200, the Ratio IC50 (Homo sapiens [5]) was 1700 and the Ratio IC50 (Homo sapiens [7]) was 90. For the same compound, the Ratio IC50 (Homo sapiens [11]) was 23000 and the Kapp [8] was 80000 M⁻¹ s⁻¹.

`C[C@H](NC(=O)[C@@H](CO)NS(=O)(=O)Cc1ccccc1)C(=O)NC(Cc1ccc(NC(=N)N)cc1)P(=O)(Oc1ccccc1)Oc1ccccc1` (stereo partly drawn) showed an IC50 (Coagulation factor X [10]) of 33.5 µM and an IC50 [2] of 0.004 µM.

Compound `N=C(N)Nc1ccc(CC(NC(=O)c2ccccc2)P(=O)(Oc2ccccc2)Oc2ccccc2)cc1` (stereo not drawn) has a Kapp [8] of 2400 M⁻¹ s⁻¹.
